According to the RNAGym collection of RNA variant scans (doi:10.1126/science.aae0568):
This sample holds only a part of the variants without activity.

B1: tRNA (parent)
chain: GUUCCGUUGGCGUAAUGGUAACGCGUCUCCCUCCUAAGGAGAAGACUGCGGGUUCGAGUCCCGUACGGAACG

Variants of: B1
Assay: yeast fitness relative to wild type (ratio to wild type); higher = fitter; tRNA-Arg(CCU), competitive growth, 37 C, YPD
In short: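 Variants of the tRNA-Arg(CCU) gene, chemically synthesised with a 3% per-site mutation rate at 69 sites, were placed at the native genomic locus in Saccharomyces cerevisiae. The pooled strains were competed in YPD at 37°C for 24 hours in six parallel replicates. Gene amplicons from the start population and from each end population were read by 100-nucleotide paired-end sequencing. Darwinian fitness relative to wild type came from changes in genotype frequencies; genotypes needed ≥ 100 starting reads, and estimates < 0.5 were set to 0.5.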

Which yeast fitness does the source give for GUUCCGUUGGCGUAAUGGUAACGCGUCUCCCUCCUAAGGAGAAGACUGCGGGUUCGAGUUCCGUAUGGAACG [C60U C66U] here?
Its yeast fitness is 0.711.

With GUUCCGUUGGCGUAAUGGUAACGCGUCUCCCUCCUAAGGAGAAGACUGCGGGUUCGAGUUCCGUACAGAACG [C60U G67A] as the variant, how does the yeast fitness read?
The yeast fitness was 0.721.

With GUUCCGUUGGCGUAAUGGUAACGCGUCUCCCUCCUAAGGAGAAGACUGCGGGUUCGAGUUCCGCACGGAACG [C60U U64C] as the variant, how does the yeast fitness read?
The yeast fitness was 0.833.

For GUUCCGUUGGCGUAAUGGUAACGCGUCUCCCUCCUAAGGAGAAGACUGCGGGUUCGAGUCACGUACGGGACG [C61A A69G], which yeast fitness is on record?
Its yeast fitness is 0.584.

Which yeast fitness does the source give for GUUCCGUUGGCGUAAUGGUAACGCGUCUCCCUCCUAAGGAGAAGACUGCGGGUUCGAGUCACGUACGGACCG [C61A A70C] here?
The yeast fitness was 0.694.

For GUUCCGUUGGCGUAAUGGUAACGCGUCUCCCUCCUAAGGAGAAGACUGCGGGUUCGAGUCAAGUACGGAACG [C61A C62A], which yeast fitness is on record?
The yeast fitness was 0.603.

Which yeast fitness does the source give for GUUCCGUUGGCGUAAUGGUAACGCGUCUCCCUCCUAAGGAGAAGACUGCGGGUUCGAGUCAUGUACGGAACG [C61A C62U] here?
Its yeast fitness is 0.795.

Which yeast fitness does the source give for GUUCCGUUGGCGUAAUGGUAACGCGUCUCCCUCCUAAGGAGAAGACUGCGGGUUCGAGUCACGUAGGGAACG [C61A C66G] here?
The yeast fitness was 0.572.

For GUUCCGUUGGCGUAAUGGUAACGCGUCUCCCUCCUAAGGAGAAGACUGCGGGUUCGAGUCACCUACGGAACG [C61A G63C], which yeast fitness is on record?
Its yeast fitness is 0.618.

For GUUCCGUUGGCGUAAUGGUAACGCGUCUCCCUCCUAAGGAGAAGACUGCGGGUUCGAGUCACGUACAGAACG [C61A G67A], which yeast fitness is on record?
The yeast fitness was 0.582.

With GUUCCGUUGGCGUAAUGGUAACGCGUCUCCCUCCUAAGGAGAAGACUGCGGGUUCGAGUCGCGUCCGGAACG [C61G A65C] as the variant, how does the yeast fitness read?
The yeast fitness was 0.658.

Which yeast fitness does the source give for GUUCCGUUGGCGUAAUGGUAACGCGUCUCCCUCCUAAGGAGAAGACUGCGGGUUCGAGUCGCGUGCGGAACG [C61G A65G] here?
Its yeast fitness is 0.713.

Which yeast fitness does the source give for GUUCCGUUGGCGUAAUGGUAACGCGUCUCCCUCCUAAGGAGAAGACUGCGGGUUCGAGUCGCGUGUGGGACG [C61G A65G C66U A69G] here?
The yeast fitness was 0.646.

With GUUCCGUUGGCGUAAUGGUAACGCGUCUCCCUCCUAAGGAGAAGACUGCGGGUUCGAGUCGCGUACGGAGCG [C61G A70G] as the variant, how does the yeast fitness read?
The yeast fitness was 0.685.

Which yeast fitness does the source give for GUUCCGUUGGCGUAAUGGUAACGCGUCUCCCUCCUAAGGAGAAGACUGCGGGUUCGAGUCGCGUACGGAUCG [C61G A70U] here?
Its yeast fitness is 0.772.

Which yeast fitness does the source give for GUUCCGUUGGCGUAAUGGUAACGCGUCUCCCUCCUAAGGAGAAGACUGCGGGUUCGAGUCGAGUACGGAACG [C61G C62A] here?
Its yeast fitness is 0.503.

Which yeast fitness does the source give for GUUCCGUUGGCGUAAUGGUAACGCGUCUCCCUCCUAAGGAGAAGACUGCGGGUUCGAGUCGGGUACGGAACG [C61G C62G] here?
Its yeast fitness is 0.741.

With GUUCCGUUGGCGUAAUGGUAACGCGUCUCCCUCCUAAGGAGAAGACUGCGGGUUCGAGUCGGGUACGGACCG [C61G C62G A70C] as the variant, how does the yeast fitness read?
The yeast fitness was 0.512.

With GUUCCGUUGGCGUAAUGGUAACGCGUCUCCCUCCUAAGGAGAAGACUGCGGGUUCGAGUCGCGUAUGGAACG [C61G C66U] as the variant, how does the yeast fitness read?
The yeast fitness was 0.635.

For GUUCCGUUGGCGUAAUGGUAACGCGUCUCCCUCCUAAGGAGAAGACUGCGGGUUCGAGUCGCCUACGGAACG [C61G G63C], which yeast fitness is on record?
The yeast fitness was 0.532.

For GUUCCGUUGGCGUAAUGGUAACGCGUCUCCCUCCUAAGGAGAAGACUGCGGGUUCGAGUCUCGUGCGGAACG [C61U A65G], which yeast fitness is on record?
Its yeast fitness is 1.07.

Which yeast fitness does the source give for GUUCCGUUGGCGUAAUGGUAACGCGUCUCCCUCCUAAGGAGAAGACUGCGGGUUCGAGUCUCGUGCGAAACG [C61U A65G G68A] here?
Its yeast fitness is 0.705.

Which yeast fitness does the source give for GUUCCGUUGGCGUAAUGGUAACGCGUCUCCCUCCUAAGGAGAAGACUGCGGGUUCGAGUCUCGUACGGGCCG [C61U A69G A70C] here?
The yeast fitness was 0.923.

Which yeast fitness does the source give for GUUCCGUUGGCGUAAUGGUAACGCGUCUCCCUCCUAAGGAGAAGACUGCGGGUUCGAGUCUCGUACGGUACG [C61U A69U] here?
The yeast fitness was 1.02.

For GUUCCGUUGGCGUAAUGGUAACGCGUCUCCCUCCUAAGGAGAAGACUGCGGGUUCGAGUCUCGUACGGAUCG [C61U A70U], which yeast fitness is on record?
Its yeast fitness is 1.04.

With GUUCCGUUGGCGUAAUGGUAACGCGUCUCCCUCCUAAGGAGAAGACUGCGGGUUCGAGUCUCGUAGGGAACG [C61U C66G] as the variant, how does the yeast fitness read?
The yeast fitness was 0.706.

For GUUCCGUUGGCGUAAUGGUAACGCGUCUCCCUCCUAAGGAGAAGACUGCGGGUUCGAGUCUCGUAUGGAACG [C61U C66U], which yeast fitness is on record?
The yeast fitness was 0.929.

For GUUCCGUUGGCGUAAUGGUAACGCGUCUCCCUCCUAAGGAGAAGACUGCGGGUUCGAGUCUCCUACGGAACG [C61U G63C], which yeast fitness is on record?
Its yeast fitness is 0.565.

For GUUCCGUUGGCGUAAUGGUAACGCGUCUCCCUCCUAAGGAGAAGACUGCGGGUUCGAGUCUCGUACAGAACG [C61U G67A], which yeast fitness is on record?
Its yeast fitness is 0.649.

With GUUCCGUUGGCGUAAUGGUAACGCGUCUCCCUCCUAAGGAGAAGACUGCGGGUUCGAGUCUCGUACUGAACG [C61U G67U] as the variant, how does the yeast fitness read?
Its yeast fitness is 0.86.

With GUUCCGUUGGCGUAAUGGUAACGCGUCUCCCUCCUAAGGAGAAGACUGCGGGUUCGAGUCUCGUACGAAGCG [C61U G68A A70G] as the variant, how does the yeast fitness read?
Its yeast fitness is 0.648.

With GUUCCGUUGGCGUAAUGGUAACGCGUCUCCCUCCUAAGGAGAAGACUGCGGGUUCGAGUCUCGAACGGAACG [C61U U64A] as the variant, how does the yeast fitness read?
Its yeast fitness is 0.606.

For GUUCCGUUGGCGUAAUGGUAACGCGUCUCCCUCCUAAGGAGAAGACUGCGGGUUCGAGUCUCGCACGGAACG [C61U U64C], which yeast fitness is on record?
Its yeast fitness is 0.902.

For GUUCCGUUGGCGUAAUGGUAACGCGUCUCCCUCCUAAGGAGAAGACUGCGGGUUCGAGUCCAGUCCGGAACG [C62A A65C], which yeast fitness is on record?
Its yeast fitness is 0.766.

Which yeast fitness does the source give for GUUCCGUUGGCGUAAUGGUAACGCGUCUCCCUCCUAAGGAGAAGACUGCGGGUUCGAGUCCAGUUCGGAUCG [C62A A65U A70U] here?
The yeast fitness was 0.531.

With GUUCCGUUGGCGUAAUGGUAACGCGUCUCCCUCCUAAGGAGAAGACUGCGGGUUCGAGUCCAGUACGGGGCG [C62A A69G A70G] as the variant, how does the yeast fitness read?
Its yeast fitness is 0.614.

With GUUCCGUUGGCGUAAUGGUAACGCGUCUCCCUCCUAAGGAGAAGACUGCGGGUUCGAGUCCAGUACGGAGCG [C62A A70G] as the variant, how does the yeast fitness read?
Its yeast fitness is 0.674.
